For one compound, Drug uptake and Activity results are on record in ChEMBL document CHEMBL3045217, “Factors affecting the synergy of thiabendazole, sodium bicarbonate, and heat to control postharvest green mold of citrus fruit” (J Agric Food Chem, 2008).

For data set [1], the system named is Fruit surface. Kind of data set: Drug residues on Citrus sinensis cvs. Salustiana (Salustiana oranges) fruit surface at 600 mg/L treated for 3 min at 20 degC postharvest measured after overnight incubation at 17 degC by GC analysis. To be noted: 0.05 h. It is filed as ADME. An outline of the steps:
(§1)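 'Salustiana' oranges were washed with water and air-dried. They were dipped 1 or 3 min in TBZ 600 mg/L at 20 or 50 °C, or 1 min in TBZ 600 mg/L plus 2% SBC at 20 °C, then dried overnight at 17 °C in the dark. Surface residue was taken by water extraction and wax residue by chloroform extraction. Inner residue was measured in fruit after both extractions. Extracts were dried under N2, taken up in acetone and analysed by GC. Values are mg/kg on a whole-fruit basis.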

Data set [2] relates to Penicillium digitatum. As to the kind of experiment: Fungicidal activity against TBZ-sensitive Penicillium digitatum infected Valencia oranges assessed as postharvest green mold incidence at 400 mg/L treated for 1 min at 40 degC at 20 hr after fungal conidial inoculation measured after 7 days of storage at 20 degC in presence of 0.5% SBC (water Rvb = 42.5%). In kind it is functional. An outline of the steps: (§2)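 Fruit were surface-disinfected in 1 g/L hypochlorite for 30 s, rinsed, dried, then wounded twice equatorially (2 mm × 2 mm rod). Inoculation was a 1 min dip in P. digitatum conidia, 1 × 10^5 conidia/mL final. Fruit were held 20 h at 20 °C and 90% RH, dipped 1 min (SBC wt/vol), and air-dried. Storage was 20 °C, 90% RH. Decay incidence (% fruit with lesions) was scored at 5 d for mandarins and 7 d for oranges. Three replicates of 40 fruit were used; arcsin-transformed data were compared by LSD, p ≤ 0.05.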

The next data set relates to Cuticular wax. As to the kind of experiment: Drug residues in Citrus sinensis cvs. Salustiana (Salustiana oranges) cuticular wax at 600 mg/L treated for 1 min at 20 degC postharvest measured after overnight incubation at 17 degC by GC analysis. It is filed as ADME. An outline of the steps: as §1
Data set [3] has as its system Penicillium digitatum. As to the kind of experiment: Fungicidal activity against Penicillium digitatum infected Valenica oranges assessed as fruit weight loss at 600 mg/L treated for 1 min at 20 degC postharvest at 20 hr after fungal conidial inoculation measured after 7 days of storage at 17 degC in presence of 2% SBC (water Rvb = 3.94%). In kind it is functional.

Data set [4] has as its system Penicillium digitatum. As to the kind of experiment: Fungicidal activity against Penicillium digitatum infected Valenica oranges assessed as fruit weight loss at 600 mg/L treated for 1 min at 20 degC postharvest at 20 hr after fungal conidial inoculation measured after 21 days of storage at 17 degC in presence of 1% SBC (water Rvb = 11.20%). In kind it is functional.

Data set [5] concerns Penicillium digitatum. As to the kind of experiment: Fungicidal activity against Penicillium digitatum infected Valenica oranges assessed as fruit weight loss at 400 mg/L treated for 1 min at 40 degC postharvest at 20 hr after fungal conidial inoculation measured after 14 days of storage at 17 degC in presence of 2% SBC (water Rvb = 9.20%). It is filed as functional.
Data set [6] concerns Fruit. As to the kind of experiment: Drug residues in Citrus sinensis cvs. Valencia late (Valencia oranges) at 600 mg/L treated for 1 min at 20 degC postharvest measured immediately post-drug treatment by GC analysis. In kind it is ADME. The method, boiled down: (§3)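 'Valencia' oranges were dipped 1 min in TBZ at 600 mg/L (20 °C, ±0.5, 1 or 2% wt/vol SBC), 400 mg/L (40 °C, ±SBC) or 200 mg/L (50 °C, alone), then air-dried. They were sampled at 0, 10 and 20 days at 17 °C. Peel of five fruit was frozen, and 5 g of homogenate was extracted with ethyl acetate/hexane (1/1) plus NaCl. The extract was dried under N2, taken up in acetone and analysed by GC. Results are mg/kg on a whole-fruit basis.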

In data set [7] the test system is Fruit. As to the kind of experiment: Drug residues in Citrus sinensis cvs. Valencia late (Valencia oranges) at 200 mg/L treated for 1 min at 50 degC postharvest measured after 10 days of storage at 17 degC by GC analysis. In kind it is ADME. An outline of the steps: as §3
Another data set concerns Inner fruit. As to the kind of experiment: Drug residues in Citrus sinensis cvs. Salustiana (Salustiana oranges) inner fruit at 600 mg/L treated for 3 min at 20 degC postharvest measured after overnight incubation at 17 degC by GC analysis. In kind it is ADME. Particulars: 0.05 h. An outline of the steps: as §1
For data set [8], the system named is Penicillium digitatum. As to the kind of experiment: Fungicidal activity against TBZ-resistant Penicillium digitatum infected Valencia oranges assessed as postharvest green mold incidence at 400 mg/L treated for 1 min at 40 degC at 20 hr after fungal conidial inoculation measured after 7 days of storage at 20 degC (water Rvb = 90.0%). In kind it is functional.

Data set [9] concerns Penicillium digitatum. As to the kind of experiment: Fungicidal activity against Penicillium digitatum infected Valenica oranges assessed as fruit weight loss at 400 mg/L treated for 1 min at 40 degC postharvest at 20 hr after fungal conidial inoculation measured after 7 days of storage at 17 degC in presence of 2% SBC (water Rvb = 4.70%). It is filed as functional.
Data set [10] relates to Fruit surface. Kind of data set: Drug residues on Citrus sinensis cvs. Salustiana (Salustiana oranges) fruit surface at 600 mg/L treated for 1 min at 50 degC postharvest measured after overnight incubation at 17 degC by GC analysis. In kind it is ADME. An outline of the steps: as §1
Data set [11] deals with Penicillium digitatum. Kind of data set: Fungicidal activity against Penicillium digitatum infected Valenica oranges assessed as fruit weight loss at 600 mg/L treated for 1 min at 20 degC postharvest at 20 hr after fungal conidial inoculation measured after 7 days of storage at 17 degC (water Rvb = 3.13%). In kind it is functional.
The subject of data set [12] is Penicillium digitatum. Kind of data set: Fungicidal activity against TBZ-sensitive Penicillium digitatum infected Nova mandarins assessed as postharvest green mold incidence at 200 mg/L treated for 1 min at 50 degC at 20 hr after fungal conidial inoculation measured after 5 days of storage at 20 degC (water Rvb = 98.3%). In kind it is functional. The method, boiled down:
as §2

Data set [13] has as its system Penicillium digitatum. Kind of data set: Fungicidal activity against Penicillium digitatum infected Valenica oranges assessed as fruit weight loss at 400 mg/L treated for 1 min at 40 degC postharvest at 20 hr after fungal conidial inoculation measured after 21 days of storage at 17 degC (water Rvb = 8.83%). It is filed as functional.
Data set [14] has as its system Fruit. Kind of data set: Drug residues in Citrus sinensis cvs. Valencia late (Valencia oranges) at 200 mg/L treated for 1 min at 50 degC postharvest measured immediately post-drug treatment by GC analysis. In kind it is ADME. The method, boiled down: as §3
The subject of data set [15] is Penicillium digitatum. Kind of data set: Fungicidal activity against TBZ-sensitive Penicillium digitatum infected Nova mandarins assessed as postharvest green mold incidence at 600 mg/L treated for 1 min at 20 degC at 20 hr after fungal conidial inoculation measured after 5 days of storage at 20 degC in presence of 2% SBC (water Rvb = 96.7%). In kind it is functional. An outline of the steps: as §2

In data set [16] the test system is Penicillium digitatum. Kind of data set: Fungicidal activity against TBZ-sensitive Penicillium digitatum infected Valencia oranges assessed as postharvest green mold incidence at 200 mg/L treated for 1 min at 50 degC at 20 hr after fungal conidial inoculation measured after 7 days of storage at 20 degC (water Rvb = 53.3%). It is filed as functional. An outline of the steps:
as §2

Data set [17] relates to Penicillium digitatum. Kind of data set: Fungicidal activity against Penicillium digitatum infected Valenica oranges assessed as fruit weight loss at 400 mg/L treated for 1 min at 40 degC postharvest at 20 hr after fungal conidial inoculation measured after 7 days of storage at 17 degC (water Rvb = 3.42%). In kind it is functional.
In data set [18] the test system is Penicillium digitatum. Kind of data set: Fungicidal activity against TBZ-resistant Penicillium digitatum infected Valencia oranges assessed as postharvest green mold incidence at 600 mg/L treated for 1 min at 20 degC at 20 hr after fungal conidial inoculation measured after 7 days of storage at 20 degC in presence of 1% SBC (water Rvb = 54.2%). In kind it is functional.

As for `c1ccc2[nH]c(-c3cscn3)nc2c1` [THIABENDAZOLE], the Drug uptake was found to be 0.69 mg/kg in the data set with Fruit surface [1]; 0.17 mg/kg in the data set on Cuticular wax; 1.59 mg/kg in the data set with Fruit [6]; 0.43 mg/kg in the data set on Fruit [7]; 0.13 mg/kg in the data set with Inner fruit; 0.66 mg/kg in the data set on Fruit surface [10]. Besides, the Drug uptake in the data set with Fruit [14] came to 0.45 mg/kg. In addition, the Activity in the data set on Penicillium digitatum [2] came to 16.7%; with Penicillium digitatum [3], 4.81%; with Penicillium digitatum [4], 12.35%; in the data set on Penicillium digitatum [5], 9.45%; in the data set with Penicillium digitatum [8], 55.8%; in the data set on Penicillium digitatum [9], 4.55%. Also, the Activity in the data set on Penicillium digitatum [11] is 3.59%; in the data set on Penicillium digitatum [12], 3.3%; in the data set with Penicillium digitatum [13], 8.96%; with Penicillium digitatum [15] it was 0%; in the data set on Penicillium digitatum [16], 5.8%; in the data set with Penicillium digitatum [17], 3.22%. Further, the Activity with Penicillium digitatum [18] is on record as 25%.
